ChEMBL document CHEMBL1921699, “Cucurbitane glucosides from the root of Machilus yaoshansis” (J Nat Prod, 2011)
The source made the active and inactive calls. No cut-off for these calls is given here.

Legend:
A2780 = assay: Cytotoxicity against human A2780 cells after 96 hrs by MTT assay; assay type: functional, cell-based; settings: A2780, 96 h
Outline: (§1)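 Tested on a human tumour panel of A2780 (ovary), HCT-8 (colon), Bel-7402 (hepatoma), BGC-823 (stomach) and A549 (lung) lines. Camptothecin was the positive control.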

HCT-8 = assay: Cytotoxicity against human HCT8 cells after 96 hrs by MTT assay; assay type: functional, cell-based; settings: HCT-8, 96 h; outline: as §1
Bel-7402 = assay: Cytotoxicity against human Bel7402 cells after 96 hrs by MTT assay; assay type: functional, cell-based; settings: Bel-7402, 96 h; outline: as §1
[1] = Cytotoxicity against human […] cells after 96 hrs by MTT assay; assay type: functional, cell-based; outline: as §1
A549 = assay: Cytotoxicity against human A549 cells after 96 hrs by MTT assay; assay type: functional, cell-based; settings: A549, 96 h; outline: as §1
[2] = (§2) Antiinflammatory activity in C57BL6J mouse peritoneal macrophages assessed as inhibition of LPS-stimulated TNFalpha secretion at 10 uM after 24 hrs by MTT assay; assay type: functional, cell-based; settings: Peritoneal macrophage cell
[3] = tested on: Peritoneal macrophage cell; assay: as §2; assay type: functional, cell-based
[4] = target: T1, Tyrosine-protein phosphatase non-receptor type 1 (Homo sapiens, UniProt P18031); assay: Inhibition of GST-tagged human recombinant PTP1B assessed as dephosphorylation of para-nitrophenyl phosphate after 10 mins by spectrophotometric analysis
T1 sequence (P18031 whole entry): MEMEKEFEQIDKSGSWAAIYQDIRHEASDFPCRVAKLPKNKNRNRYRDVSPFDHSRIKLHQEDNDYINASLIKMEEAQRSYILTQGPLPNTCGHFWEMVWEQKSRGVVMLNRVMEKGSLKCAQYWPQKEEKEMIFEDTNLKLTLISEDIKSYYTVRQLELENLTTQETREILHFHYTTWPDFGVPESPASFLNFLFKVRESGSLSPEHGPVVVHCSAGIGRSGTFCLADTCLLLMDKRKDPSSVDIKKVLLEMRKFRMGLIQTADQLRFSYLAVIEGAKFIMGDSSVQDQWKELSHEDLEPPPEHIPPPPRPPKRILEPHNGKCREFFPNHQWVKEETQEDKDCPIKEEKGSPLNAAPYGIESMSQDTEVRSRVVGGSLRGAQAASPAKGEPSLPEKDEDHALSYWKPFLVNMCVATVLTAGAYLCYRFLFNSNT

IC50 [4]	Compound	IC50 (A2780)	IC50 (HCT-8)	IC50 (Bel-7402)	IC50 [1]	IC50 (A549)	IC50 [2]	Activity [3]
	CO[C@@H](CC(=O)[C@](C)(O)[C@H]1[C@H](O)C[C@@]2(C)[C@@H]3CC=C4[C@@H](C=C(O)C(=O)C4(C)C)[C@]3(C)C(=O)C[C@]12C)C(C)(C)O	> 10 µM	> 10 µM	> 10 µM	> 10 µM	> 10 µM	> 10 µM	
	CC1(C)C(=O)C(O)=C[C@@H]2C1=CC[C@@H]1[C@@]2(C)C(=O)C[C@]2(C)[C@@H]([C@@](C)(O)C(=O)C[C@H](O)C(C)(C)O)[C@H](O)C[C@@]12C	> 10 µM	> 10 µM	> 10 µM	> 10 µM	> 10 µM	> 10 µM	
	CC(C)(O)/C=C/C(=O)[C@](C)(O)[C@H]1[C@H](O)C[C@@]2(C)[C@@H]3CC=C4[C@@H](C=C(O[C@@H]5O[C@H](CO)[C@@H](O)[C@H](O)[C@H]5O)C(=O)C4(C)C)[C@]3(C)C(=O)C[C@]12C	> 10 µM	> 10 µM	> 10 µM	> 10 µM	> 10 µM		inactive
	CC(=O)[C@H]1[C@H](O)C[C@@]2(C)[C@@H]3CC=C4[C@@H](C=C(O[C@@H]5O[C@H](CO)[C@@H](O)[C@H](O)[C@H]5O)C(=O)C4(C)C)[C@]3(C)C(=O)C[C@]12C [KHEKADAENGOSIDE K]	> 10 µM	> 10 µM	> 10 µM	> 10 µM	> 10 µM		inactive
	CC1(C)C(=O)C(O[C@@H]2O[C@H](CO)[C@@H](O)[C@H](O)[C@H]2O)=C[C@@H]2C1=CC[C@@H]1[C@@]2(C)C(=O)C[C@]2(C)[C@@H]([C@@](C)(O)C(=O)C[C@H](O)C(C)(C)O)[C@H](O)C[C@@]12C	> 10 µM	> 10 µM	> 10 µM	> 10 µM	> 10 µM		inactive
	C[C@H]1[C@H]2[C@@H](C[C@@]3(C)[C@@H]4CC=C5[C@@H](C=C(O[C@@H]6O[C@H](CO)[C@@H](O)[C@H](O)[C@H]6O)C(=O)C5(C)C)[C@]4(C)C(=O)C[C@]23C)O[C@@]2(O)CC(C)(C)O[C@@]12O	> 10 µM	> 10 µM	> 10 µM	> 10 µM	> 10 µM		inactive
	CC[C@@]1(O)C(=O)OCc2c1cc1n(c2=O)Cc2cc3ccccc3nc2-1 [CAMPTOTHECIN]	0.26 µM	0.26 µM	0.26 µM	0.26 µM	0.26 µM		
4.26 µM	CC1(C)C(=O)C(O[C@@H]2O[C@H](CO)[C@@H](O)[C@H](O)[C@H]2O)=C[C@@H]2C1=CC[C@@H]1[C@@]2(C)C(=O)C[C@]2(C)[C@@H]([C@@](C)(O)C(=O)C[C@H]3NC(=O)OC3(C)C)[C@H](O)C[C@@]12C	> 10 µM	> 10 µM	> 10 µM	> 10 µM	> 10 µM		inactive
	CC1(C)C(=O)C(O[C@@H]2O[C@H](CO)[C@@H](O)[C@H](O)[C@H]2O)=C[C@@H]2C1=CC[C@@H]1[C@@]2(C)C(=O)C[C@]2(C)[C@@H]([C@@](C)(O)C(=O)C[C@@H](O)C(C)(C)O)[C@H](O)C[C@@]12C	> 10 µM	> 10 µM	> 10 µM	> 10 µM	> 10 µM		inactive
	CC1(C)C(=O)C(O[C@@H]2O[C@H](CO)[C@@H](O)[C@H](O)[C@H]2O)=C[C@@H]2C1=CC[C@@H]1[C@@]2(C)C(=O)C[C@]2(C)[C@@H]([C@@]3(C)OC=CC3=O)[C@H](O)C[C@@]12C	> 10 µM	> 10 µM	> 10 µM	> 10 µM	> 10 µM		inactive
	CC(=O)C1=CC[C@@]2(C)[C@@H]3CC=C4[C@@H](C=C(O[C@@H]5O[C@H](CO)[C@@H](O)[C@H](O)[C@H]5O)C(=O)C4(C)C)[C@]3(C)C(=O)C[C@]12C	> 10 µM	> 10 µM	> 10 µM	> 10 µM	> 10 µM		inactive
	CC(=O)OC(C)(C)/C=C/C(=O)[C@](C)(O)[C@H]1[C@H](O)C[C@@]2(C)[C@@H]3CC=C4[C@@H](C=C(O[C@@H]5O[C@H](CO)[C@@H](O)[C@H](O)[C@H]5O)C(=O)C4(C)C)[C@]3(C)C(=O)C[C@]12C	> 10 µM	> 10 µM	> 10 µM	4.98 µM	3.2 µM		inactive
2.81 µM	CC1(C)C(=O)C(O[C@@H]2O[C@H](CO)[C@@H](O)[C@H](O)[C@H]2O)=C[C@@H]2C1=CC[C@@H]1[C@@]2(C)C(=O)C[C@]2(C)[C@@H]3[C@@H](C[C@@]12C)O[C@H](C(C)(C)O)CC(=O)[C@]3(C)O	> 10 µM	> 10 µM	> 10 µM	> 10 µM	> 10 µM		inactive
	CC1(C)C(=O)C(O)=C[C@@H]2C1=CC[C@@H]1[C@@]2(C)C(=O)C[C@]2(C)[C@@H]([C@@](C)(O)C(=O)C[C@@H](O)C(C)(C)O)[C@H](O)C[C@@]12C	> 10 µM	> 10 µM	> 10 µM	> 10 µM	> 10 µM		inactive
	CO[C@@H](CC(=O)[C@](C)(O)[C@H]1[C@H](O)C[C@@]2(C)[C@@H]3CC=C4[C@@H](C=C(O[C@@H]5O[C@H](CO)[C@@H](O)[C@H](O)[C@H]5O)C(=O)C4(C)C)[C@]3(C)C(=O)C[C@]12C)C(C)(C)O	> 10 µM	> 10 µM	> 10 µM	> 10 µM	> 10 µM		inactive
8.63 µM	CC1(C)C[C@]2(O)O[C@@H]3C[C@@]4(C)[C@@H]5CC=C6[C@@H](C=C(O[C@@H]7O[C@H](CO)[C@@H](O)[C@H](O)[C@H]7O)C(=O)C6(C)C)[C@]5(C)C(=O)C[C@]4(C)[C@H]3[C@@](C)(O)[C@]2(O)O1	> 10 µM	> 10 µM	> 10 µM	> 10 µM	> 10 µM		inactive
